System: U2OS
Assay: Multiplex assay against U2OS
Format: toxicity, cell-based
Settings: human
Outline: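 Live cells were stained at seeding with Hoechst33342, BioTracker Green Microtubule Cytoskeleton Dye, MitoTracker Red and Annexin V Alexa Fluor 680, then imaged on a CQ1 microscope at 37°C and 5% CO2 after compound addition. CellPathfinder machine-learning gating split cells into Hoechst high-intensity objects or normal cells. Normal cells were split into healthy, pyknosed or fragmented nuclei, and pyknosed cells into mitotic or apoptotic. Tubulin, mitochondrial-mass and membrane-permeability phenotypes are per cents of healthy-nucleus cells.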

[1] = 12 h, 1 µM, compound concentration 1 uM, replicate 1
[2] = 12 h, 1 µM, compound concentration 1 uM, replicate 2
[3] = 12 h, 10 µM, compound concentration 10 uM, replicate 1
[4] = 12 h, 10 µM, compound concentration 10 uM, replicate 2
[5] = 24 h, 1 µM, compound concentration 1 uM, replicate 1
[6] = 24 h, 1 µM, compound concentration 1 uM, replicate 2
[7] = 24 h, 10 µM, compound concentration 10 uM, replicate 1
[8] = 24 h, 10 µM, compound concentration 10 uM, replicate 2
[9] = 48 h, 1 µM, compound concentration 1 uM, replicate 1
[10] = 48 h, 1 µM, compound concentration 1 uM, replicate 2
[11] = 48 h, 10 µM, compound concentration 10 uM, replicate 1
[12] = 48 h, 10 µM, compound concentration 10 uM, replicate 2

O=S(=O)(c1ccccc1)c1cnc2c(N3CCNCC3)cccc2c1 [INTEPIRDINE]
Population Apoptotic (%) [1]: 76%
Population Fragmented Nuclei (%) [1]: 23%
Population Healthy Nuclei (%) [1]: 68%
Population Hoechst High Intensity Objects (%) [1]: 1%
Population Membrane Permeable-Phenotype (%) [1]: 6%
Population Mitochondria Different-Phenotype (%) [1]: 3%
Population Mitotic Cells (%) [1]: 23%
Population Normal (%) [1]: 98%
Population Pyknosed Nuclei (%) [1]: 7%
Population Tubulin-Different-Phenotype (%) [1]: 4%
Total Cell Count [1]: 267
Population Apoptotic (%) [2]: 70%
Population Fragmented Nuclei (%) [2]: 17%
Population Healthy Nuclei (%) [2]: 71%
Population Hoechst High Intensity Objects (%) [2]: 0%
Population Membrane Permeable-Phenotype (%) [2]: 7%
Population Mitochondria Different-Phenotype (%) [2]: 6%
Population Mitotic Cells (%) [2]: 30%
Population Normal (%) [2]: 100%
Population Pyknosed Nuclei (%) [2]: 11%
Population Tubulin-Different-Phenotype (%) [2]: 7%
Total Cell Count [2]: 88
Population Apoptotic (%) [3]: 58%
Population Fragmented Nuclei (%) [3]: 25%
Population Healthy Nuclei (%) [3]: 61%
Population Hoechst High Intensity Objects (%) [3]: 3%
Population Membrane Permeable-Phenotype (%) [3]: 23%
Population Mitochondria Different-Phenotype (%) [3]: 11%
Population Mitotic Cells (%) [3]: 41%
Population Normal (%) [3]: 96%
Population Pyknosed Nuclei (%) [3]: 12%
Population Tubulin-Different-Phenotype (%) [3]: 14%
Total Cell Count [3]: 204
Population Apoptotic (%) [4]: 85%
Population Fragmented Nuclei (%) [4]: 10%
Population Healthy Nuclei (%) [4]: 79%
Population Hoechst High Intensity Objects (%) [4]: 2%
Population Membrane Permeable-Phenotype (%) [4]: 12%
Population Mitochondria Different-Phenotype (%) [4]: 13%
Population Mitotic Cells (%) [4]: 14%
Population Normal (%) [4]: 97%
Population Pyknosed Nuclei (%) [4]: 10%
Population Tubulin-Different-Phenotype (%) [4]: 10%
Total Cell Count [4]: 139
Population Apoptotic (%) [5]: 80%
Population Fragmented Nuclei (%) [5]: 22%
Population Healthy Nuclei (%) [5]: 67%
Population Hoechst High Intensity Objects (%) [5]: 2%
Population Membrane Permeable-Phenotype (%) [5]: 7%
Population Mitochondria Different-Phenotype (%) [5]: 2%
Population Mitotic Cells (%) [5]: 19%
Population Normal (%) [5]: 97%
Population Pyknosed Nuclei (%) [5]: 9%
Population Tubulin-Different-Phenotype (%) [5]: 4%
Total Cell Count [5]: 319
Population Apoptotic (%) [6]: 69%
Population Fragmented Nuclei (%) [6]: 14%
Population Healthy Nuclei (%) [6]: 73%
Population Hoechst High Intensity Objects (%) [6]: 0%
Population Membrane Permeable-Phenotype (%) [6]: 3%
Population Mitochondria Different-Phenotype (%) [6]: 3%
Population Mitotic Cells (%) [6]: 30%
Population Normal (%) [6]: 99%
Population Pyknosed Nuclei (%) [6]: 12%
Population Tubulin-Different-Phenotype (%) [6]: 1%
Total Cell Count [6]: 108
Population Apoptotic (%) [7]: 72%
Population Fragmented Nuclei (%) [7]: 23%
Population Healthy Nuclei (%) [7]: 60%
Population Hoechst High Intensity Objects (%) [7]: 3%
Population Membrane Permeable-Phenotype (%) [7]: 17%
Population Mitochondria Different-Phenotype (%) [7]: 14%
Population Mitotic Cells (%) [7]: 27%
Population Normal (%) [7]: 96%
Population Pyknosed Nuclei (%) [7]: 16%
Population Tubulin-Different-Phenotype (%) [7]: 10%
Total Cell Count [7]: 233
Population Apoptotic (%) [8]: 77%
Population Fragmented Nuclei (%) [8]: 10%
Population Healthy Nuclei (%) [8]: 77%
Population Hoechst High Intensity Objects (%) [8]: 0%
Population Membrane Permeable-Phenotype (%) [8]: 10%
Population Mitochondria Different-Phenotype (%) [8]: 17%
Population Mitotic Cells (%) [8]: 22%
Population Normal (%) [8]: 99%
Population Pyknosed Nuclei (%) [8]: 11%
Population Tubulin-Different-Phenotype (%) [8]: 6%
Total Cell Count [8]: 156
Population Apoptotic (%) [9]: 89%
Population Fragmented Nuclei (%) [9]: 15%
Population Healthy Nuclei (%) [9]: 70%
Population Hoechst High Intensity Objects (%) [9]: 3%
Population Membrane Permeable-Phenotype (%) [9]: 6%
Population Mitochondria Different-Phenotype (%) [9]: 4%
Population Mitotic Cells (%) [9]: 10%
Population Normal (%) [9]: 96%
Population Pyknosed Nuclei (%) [9]: 14%
Population Tubulin-Different-Phenotype (%) [9]: 4%
Total Cell Count [9]: 416
Population Apoptotic (%) [10]: 76%
Population Fragmented Nuclei (%) [10]: 13%
Population Healthy Nuclei (%) [10]: 68%
Population Membrane Permeable-Phenotype (%) [10]: 3%
Population Mitochondria Different-Phenotype (%) [10]: 2%
Population Mitotic Cells (%) [10]: 23%
Population Pyknosed Nuclei (%) [10]: 18%
Population Tubulin-Different-Phenotype (%) [10]: 2%
Total Cell Count [10]: 148
Population Apoptotic (%) [11]: 78%
Population Fragmented Nuclei (%) [11]: 22%
Population Healthy Nuclei (%) [11]: 59%
Population Hoechst High Intensity Objects (%) [11]: 4%
Population Membrane Permeable-Phenotype (%) [11]: 15%
Population Mitochondria Different-Phenotype (%) [11]: 7%
Population Mitotic Cells (%) [11]: 22%
Population Normal (%) [11]: 95%
Population Pyknosed Nuclei (%) [11]: 17%
Population Tubulin-Different-Phenotype (%) [11]: 6%
Total Cell Count [11]: 302
Population Apoptotic (%) [12]: 95%
Population Fragmented Nuclei (%) [12]: 13%
Population Healthy Nuclei (%) [12]: 75%
Population Hoechst High Intensity Objects (%) [12]: 2%
Population Membrane Permeable-Phenotype (%) [12]: 10%
Population Mitochondria Different-Phenotype (%) [12]: 12%
Population Mitotic Cells (%) [12]: 4%
Population Normal (%) [12]: 97%
Population Pyknosed Nuclei (%) [12]: 11%
Population Tubulin-Different-Phenotype (%) [12]: 4%
Total Cell Count [12]: 201
